Published values collected from several papers.
Compare with care: the assays were run in different laboratories. pEC50, pIC50: −log10 of the molar value.
Cell line: MV4-11
Effect on: cell growth or viability

SMILES | assay | conditions | quantity | result
COc1cc(-c2cc(C(C)=O)n3ccccc23)c(OC)cc1Cn1ccnc1 | ATP luminescence |  | pIC50 | 7.15
c1cc(N2CCC(N3CCOCC3)CC2)ccc1Nc1ccc2ncc(OCC3CCNCC3)nc2c1 | XTT | 7 days | pEC50 | ≤ 4.55
O=C(NO)c1ccc(Cn2cnc3c(Nc4ccc(Cl)cc4)ncnc32)cc1 | MTT | 72 h | pIC50 | 7.22
CC(C)Cc1ccc([C@H](C)C(=O)O)cc1 | MTT | 72 h | pIC50 | 3.56
c1ccc(Oc2ccc(Nc3ccc4ncc(OCC5CCNCC5)nc4c3)cc2)cc1 | XTT | 7 days | pEC50 | 6.06
COc1ccc(Nc2ncnc3c2ncn3Cc2ccc(C(=O)NO)cc2)cc1 | MTT | 72 h | pIC50 | 6.24
CN(C)CCNC(=O)c1ccc(-c2nc3ccc4[nH]ncc4c3c3c2COCC3)cc1 | resazurin | 72 h | GI50 | 0.291 µM
c1cc(N2CCCC2)ccc1-c1cc2ncc(OCC3CCNCC3)nc2cc1-c1ccc(N2CCCC2)cc1 | XTT | 7 days | pEC50 | 5.72
O=C(NCCN1CCCC1)c1ccc(-c2nc3ccc4[nH]ncc4c3c3c2CCCC3)c(F)c1 | resazurin | 72 h | GI50 | 0.208 µM
Nc1ccccc1NC(=O)c1ccc(Cn2cnc3c(Nc4ccc(Cl)cc4)ncnc32)cc1 | MTT | 72 h | pIC50 | 6.23
O=C(NCC1CC1)c1ccc(-c2nc3ccc4[nH]ncc4c3c3c2CCCC3)cc1 | resazurin | 72 h | GI50 | > 10 µM
Fc1ccc(Oc2ccc(Nc3ccc4ncc(OCC5CCNCC5)nc4c3)cc2)cc1 | XTT | 7 days | pEC50 | 6.02
Cc1n[nH]c2ccc3nc(-c4ccc(C(=O)NCCN(C)C)cc4)c4c(c3c12)CCC(C)(C)C4 | resazurin | 72 h | GI50 | 0.223 µM
Cc1cc2c(C(N)=O)cccc2n1-c1nc2c(c(NCc3ccccc3)n1)CCCN2 |  | 72 h | pIC50 | 6.52
O=C(NO)c1ccc(Cn2cnc3c(Nc4ccc(Br)cc4F)ncnc32)cc1 | MTT | 72 h | pIC50 | 6.11
